ChEMBL document CHEMBL2321707, “Synthesis, SAR study, and biological evaluation of a series of piperazine ureas as fatty acid amide hydrolase (FAAH) inhibitors” (Bioorg Med Chem, 2013)

test: Drug level in rat brain at 0.1 mg, iv at 1 hr; format: ADME, organism-based; details: read-out: Drug uptake
Procedure, shortened: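 Rats given 0.1 mg/kg i.v.; brain homogenized 1 h after dosing and compound concentration measured in tissue.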

| concentration at 1 h | Compound |
| --- | --- |
| 103 ng/g | Cc1noc(NC(=O)N2CCN(c3nc(-c4ccccc4F)cs3)CC2)c1C |
| 132 ng/g | Cc1noc(NC(=O)N2CCN(c3nc(-c4ccc(F)cc4)cs3)CC2)c1C |
| 101 ng/g | Cc1noc(NC(=O)N2CCN(c3nc(-c4cccc(F)c4)cs3)CC2)c1C |
| 23 ng/g | Cc1noc(NC(=O)N2CCN(c3nc(-c4ccccc4)cs3)CC2)c1C |

More lines, now with the values behind:

| Compound | concentration at 1 h |
| --- | --- |
| Cc1noc(NC(=O)N2CCN(c3nc(-c4ccccc4)ns3)CC2)c1C | 25 ng/g |
| Cc1noc(NC(=O)N2CCN(c3nc(-c4ccc(F)cc4)ns3)CC2)c1C | 17 ng/g |
| Cc1noc(NC(=O)N2CCN(c3nc(-c4ccc(F)cc4F)cs3)CC2)c1C | 82 ng/g |
| Cc1noc(NC(=O)N2CCN(c3nc(-c4ccccc4F)ns3)CC2)c1C | 4.6 ng/g |
| Cc1noc(NC(=O)N2CCN(c3nc(-c4cccc(F)c4)ns3)CC2)c1C | 12 ng/g |

test: Bioavailability in rat; format: ADME, organism-based; details: in vivo
Procedure, shortened: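 Rat cassette dosing, 1 mg/kg po.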

| bioavailability | Compound |
| --- | --- |
| 5% | O=C(Nc1noc2ccccc12)N1CCN(c2nc(-c3ccccc3)ns2)CC1 |
